Laboratory results: ChEMBL document CHEMBL1145571, “Carboxylic acid isosteres improve the activity of ring-fused 2-pyridones that inhibit pilus biogenesis in E. coli” (Bioorg Med Chem Lett, 2008)
pIC50: −log10 of the molar value.

Columns and labels:
Escherichia coli [1] = assay: Inhibition of P pilus biogenesis in Escherichia coli HB101/pPAP5 assessed as agglutination of erythrocytes at 1.8 mM; type: functional
In short: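 E. coli HB101/pPAP5 grown 24 h at 37 °C on TSA containing 1.8 mM compound, 2.5% DMSO and 100 μg/ml ampicillin. Cells scraped off, suspended in PBS pH 7.4 to OD600 = 1.0. 1 ml pelleted at 2000g for 5 min, resuspended in 80 μl PBS, then serially diluted in PBS for hemagglutination read-out.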

Escherichia coli [2] = assay: Inhibition of pili-dependent biofilm formation of Escherichia coli HB101/pPAP5; type: functional, organism-based
[3] = molecular target: Chaperone protein PapD (Escherichia coli) (UniProt P15319); assay: Binding affinity to Escherichia coli PapD relative to control; parameters: concentration or dose not given beside the values
Chain of Chaperone protein PapD (Escherichia coli) (P15319 whole entry, looked up): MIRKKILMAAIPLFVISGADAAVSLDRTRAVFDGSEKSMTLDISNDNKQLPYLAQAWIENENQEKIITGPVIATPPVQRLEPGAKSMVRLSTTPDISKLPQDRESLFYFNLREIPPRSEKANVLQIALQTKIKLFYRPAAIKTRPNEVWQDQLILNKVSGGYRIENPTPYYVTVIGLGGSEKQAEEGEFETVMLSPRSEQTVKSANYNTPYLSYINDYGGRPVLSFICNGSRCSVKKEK

Escherichia coli [4] = assay: Inhibition of pili-dependent biofilm formation of Escherichia coli HB101/pPAP5 at 400 uM; type: functional; parameters: scale not given: the % may be the effect or the level left

**Q.** Which results are given for `CS(=O)(=O)NC(=O)[C@@H]1CSc2c(C3CC3)c(Cc3cccc4ccccc34)cc(=O)n21`?
**A.** Activity (Escherichia coli [1]): 2; pIC50 (Escherichia coli [2]): 4.52; Activity [3]: 62%

**Q.** How did the Activity (Escherichia coli [1]) turn out when `NC(=O)[C@@H]1CSc2c(C3CC3)c(Cc3cccc4ccccc34)cc(=O)n21` was run?
**A.** Its Activity is 64.

**Q.** What about the Activity [3] of the same compound?
**A.** The Activity was 40%.

**Q.** For `CS(=O)(=O)NC(=O)[C@@H]1CSc2c(-c3ccccc3)c(Cc3cccc4ccccc34)cc(=O)n21`, which Activity (Escherichia coli [1]) is on record?
**A.** Its Activity is 4.

**Q.** With `NC(=O)[C@@H]1CSc2c(-c3ccccc3)c(Cc3cccc4ccccc34)cc(=O)n21` as the compound, how does the Activity (Escherichia coli [1]) read?
**A.** Its Activity is 64.

**Q.** With `C[C@@H](C(=O)O)n1cc(-c2ccccc2)c(Cc2cccc3ccccc23)cc1=O` as the compound, how does the Activity (Escherichia coli [1]) read?
**A.** The Activity was 32.

**Q.** With `O=C(NS(=O)(=O)c1ccccc1)[C@@H]1CSc2c(-c3ccccc3)c(Cc3cccc4ccccc34)cc(=O)n21` as the compound, how does the Activity (Escherichia coli [1]) read?
**A.** The Activity was 4.

**Q.** Which Activity (Escherichia coli [1]) does the source give for `O=C(NO)[C@@H]1CSc2c(-c3ccccc3)c(Cc3cccc4ccccc34)cc(=O)n21` here?
**A.** Its Activity is 128.

**Q.** `O=c1cc(Cc2cccc3ccccc23)c(C2CC2)c2n1[C@H](c1nnn[nH]1)CS2` was tested. Which Activity (Escherichia coli [1]) did it give?
**A.** The Activity was 4.

**Q.** And the pIC50 (Escherichia coli [2])?
**A.** The pIC50 was 4.19.

**Q.** And the Activity [3]?
**A.** Its Activity is 67%.

**Q.** What does the source list for `C[C@@H](C(=O)[O-])n1cc(C2CC2)c(Cc2cccc3ccccc23)cc1=O.[Li+]`?
**A.** Activity (Escherichia coli [1]): 32; Activity [3]: 33%

**Q.** `O=C(NS(=O)(=O)c1ccccc1)[C@@H]1CSc2c(C3CC3)c(Cc3cccc4ccccc34)cc(=O)n21` was tested. Which Activity (Escherichia coli [1]) did it give?
**A.** The Activity was 4.

**Q.** And the Activity [3]?
**A.** The Activity was 100%.

**Q.** `O=C([O-])[C@@H]1CSc2c(C3CC3)c(Cc3cccc4ccccc34)cc(=O)n21.[Li+]` was tested. Which Activity (Escherichia coli [1]) did it give?
**A.** Its Activity is 8.

**Q.** And the Activity (Escherichia coli [4])?
**A.** Its Activity is 45%.

**Q.** And the Activity [3]?
**A.** The Activity was 71%.

**Q.** Which Activity (Escherichia coli [1]) does the source give for `O=c1cc(Cc2cccc3ccccc23)c(-c2ccccc2)c2n1[C@H](c1nnn[nH]1)CS2` here?
**A.** Its Activity is 2.

**Q.** Which Activity (Escherichia coli [1]) does the source give for `O=C(NO)[C@@H]1CSc2c(C3CC3)c(Cc3cccc4ccccc34)cc(=O)n21` here?
**A.** The Activity was 64.

**Q.** And the Activity [3]?
**A.** Its Activity is 52%.
